Reference: publication PMC8374356 (Biochemistry and Biophysics Reports, 2021)

Key:
Format in all cases: cell-based, mouse
[1] = test system: AIF; test: AIF nuclear translocation by immunocytochemistry; settings: HT22 cells, 2 mM glutamate alone for up to 18 h
[2] = test system: HT22 cells; test: Cell morphology by phase contrast microscopy; settings: 50 μM peptide or 2 mM glutamate (positive control), 24 h
[3] = test system: HT22 cells; test: Immunofluorescent staining of ssDNA; settings: 2 mM glutamate alone for 18 h
Method in brief: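 HT22 cells on cover glass (5 × 10⁴ cells/well, 24 h) exposed to 2 mM L-glutamate in fresh medium for 18 h. Fixed in 4% paraformaldehyde (pH 7.4, 4 °C, 30 min), acetone-permeabilised, goat-serum blocked. Rabbit anti-ssDNA (1:200, 4 °C overnight), Alexa 594 secondary with DAPI. Confocal imaging; ssDNA-positive cells counted over total nuclei. At least three repeats, mean ± SD, ANOVA/Tukey-Kramer.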

[4] = test system: HT22 cells; test: TUNEL assay of glutamate-induced oxytosis; settings: 2 mM glutamate alone for 18 h, normalized by nuclei count

- cell morphology [2]: induced cell detachment and shrinkage
SMILES: N[C@@H](CCC(=O)O)C(=O)O [glutamate, L-glutamate]
- AIF localization [1]: induced diffuse localization of AIF in both cytoplasm and nucleus
- ssDNA-positive cells [3]: 40%
- TUNEL-positive cells [4]: up to 73%
